The values that follow come from ChEMBL document CHEMBL1128433, “Novel 1,2-dithiins: synthesis, molecular modeling studies, and antifungal activity” (1995).

Each structure is given as a SMILES string. In brackets after ≈: the same amount, converted by molar mass. Some results are limits rather than exact numbers.

Holding throughout (format): functional
Assay [1] concerns Cryptococcus neoformans. Nature of the assay: Antifungal activity against cryptococcus neoformans. Summed up:
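C. neoformans grown on YM agar 48 h at 35 °C, then 6 h in GYB broth at 35 °C with rotation. Final inoculum 2 × 10^4 cfu/mL. SAB broth microdilution with 2-fold serial dilutions (compound in ethanol or DMSO). Incubated 48 h at 35 °C; MIC read visually as the lowest concentration with no growth. Amphotericin B reference.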

Assay [2] concerns Aspergillus fumigatus. The assay is described as follows: Antifungal activity against aspergillus fumigatus. In outline: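 A. fumigatus grown on SAB agar 3–4 d at 35 °C; conidia used as inoculum at final 1 × 10^3 cfu/mL. Broth microdilution in SAB broth, 2-fold serial dilutions of compound dissolved in ethanol or DMSO. Incubated 48 h at 35 °C. MIC read by eye as the lowest concentration with no visible growth. Amphotericin B reference.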

Assay [3] deals with Candida albicans. Nature of the assay: Antifungal activity against candida albicans. Summed up: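 Candida grown 24 h at 35 °C on YM agar, then 6 h at 35 °C with rotation in GYB broth (2% glucose, 1% yeast extract). Final inoculum 2 × 10^3 cfu/mL. 96-well SAB broth microdilution, 2-fold series from ethanol or DMSO solutions. 24 h at 35 °C; MIC = lowest concentration without visible growth. Amphotericin B reference.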

The term MIC denotes the lowest concentration that inhibits growth of the organism. On to `O=c1ccc(=O)n(CC2=CC=C(CO)SS2)[nH]1`, for which the minimal inhibitory concentration (MIC) in assay [1], in assay [2] and in assay [3] was above 100 µg/mL each time.

Regarding `OCC1=CC=C(COCC(O)CO)SS1` (stereo not given), the minimum inhibitory concentration (MIC) in assay [1], in assay [2] and in assay [3] was above 100 µg/mL in each case.

Regarding `O=C(OCC1=CC=C(COC(=O)c2ccccc2)SS1)c1ccccc1`, the MIC in assay [1], in assay [2] and in assay [3] was above 100 µg/mL in each case.

Regarding `OCC1=CC=C(COc2cc(C(F)(F)F)ccc2Cl)SS1`, the minimal inhibitory concentration (MIC) in assay [1] stood at 1.6 µg/mL (≈ 4.51 µM); in assay [2], 6.3 µg/mL (≈ 17.8 µM); in assay [3] it was 1.6 µg/mL (≈ 4.51 µM).

Take `CCC(=O)OCC1=CC=C(COC(=O)CC)SS1`: the values for the MIC in assay [1], in assay [2] and in assay [3] were 6.3 µg/mL (≈ 21.8 µM), 3.1 µg/mL (≈ 10.7 µM) and 12.5 µg/mL (≈ 43.3 µM), respectively.

Take `OCC1=CC=C(COc2cccc(O)c2)SS1`: the minimum inhibitory concentration (MIC) was 100 µg/mL (≈ 373 µM) in assay [1], above 100 µg/mL in assay [2] and 50 µg/mL (≈ 186 µM) in assay [3].

As to `CCOC(=O)/C=C/C1=CC=C(CO)SS1`, the MIC came to 6.3 µg/mL (≈ 25.8 µM) in assay [1], 25 µg/mL (≈ 102 µM) in assay [2] and 12.5 µg/mL (≈ 51.2 µM) in assay [3].

For `OCC1=CC=C(COc2ccccc2)SS1`, the results for the minimal inhibitory concentration (MIC) in assay [1], in assay [2] and in assay [3] were 12.5 µg/mL (≈ 49.5 µM), 25 µg/mL (≈ 99.1 µM) and 25 µg/mL (≈ 99.1 µM), respectively.

`CC(=O)NCC1=CC=C(CO)SS1`: the results for the minimal inhibitory concentration (MIC) in assay [1], in assay [2] and in assay [3] were 100 µg/mL (≈ 460 µM), above 100 µg/mL and above 100 µg/mL, respectively.

For `OCC1=CC=C(COc2ccc(-n3ccnc3)cc2)SS1`, the minimal inhibitory concentration (MIC) in assay [1] is 100 µg/mL (≈ 314 µM); in assay [2] it was 100 µg/mL (≈ 314 µM); in assay [3], 12.5 µg/mL (≈ 39.3 µM).

`O=c1ccccn1CC1=CC=C(CO)SS1`: the MIC in assay [1] was 12.5 µg/mL (≈ 49.3 µM); in assay [2], above 100 µg/mL; in assay [3], above 100 µg/mL.

Take `O=C(OCC1=CC=C(CO)SS1)c1ccncc1`: the minimal inhibitory concentration (MIC) in assay [2] turned out to be 1.6 µg/mL (≈ 5.69 µM); in assay [3] it was 3.1 µg/mL (≈ 11 µM).

For the compound `CN(C)c1cccc(OCC2=CC=C(CO)SS2)c1`, the MIC was 50 µg/mL (≈ 169 µM) in assay [1], 100 µg/mL (≈ 338 µM) in assay [2] and above 50 µg/mL in assay [3].

On to `OCC1=CC=C(COc2cccnc2)SS1`, for which the minimum inhibitory concentration (MIC) in assay [1] came out at 1.6 µg/mL (≈ 6.32 µM); in assay [2], 3.1 µg/mL (≈ 12.2 µM); in assay [3], 3.1 µg/mL (≈ 12.2 µM).

Regarding `O=C(OCC1=CC=C(COC(=O)c2cccnc2)SS1)c1cccnc1`, the MIC in assay [2] and in assay [3] was 2 µg/mL (≈ 5.18 µM) throughout.

For the compound `O=CC1=CC=C(C=O)SS1`, the MIC amounted to 1.6 µg/mL (≈ 9.29 µM) in assay [1], 6.3 µg/mL (≈ 36.6 µM) in assay [2] and 1.6 µg/mL (≈ 9.29 µM) in assay [3].

For the compound `CC1(C)OCC(COCC2=CC=C(COCC(O)CO)SS2)O1` (stereo not given), the MIC in assay [1], in assay [2] and in assay [3] was above 100 µg/mL throughout.

`OCC1=CC=C(COc2ccc(O)nn2)SS1`: the MIC in assay [1], in assay [2] and in assay [3] was above 100 µg/mL in each case.

Turning to `O=C(OCC1=CC=C(COC(=O)C2CCCC2)SS1)C1CCCC1`, the MIC in assay [2] and in assay [3] was above 250 µg/mL in each case.

On to `O=C(OCC1=CC=C(CO)SS1)c1ccccc1O`, for which the MIC in assay [1], in assay [2] and in assay [3] was 0.2 µg/mL (≈ 0.675 µM) in each case.

As to `CC(C)C(=O)OCC1=CC=C(COC(=O)C(C)C)SS1`, the minimal inhibitory concentration (MIC) in assay [1] was 12.5 µg/mL (≈ 39.5 µM); in assay [2] it was 6.3 µg/mL (≈ 19.9 µM); in assay [3] it was above 100 µg/mL.

As for `O=C(OCC1=CC=C(COC(=O)c2ccccc2O)SS1)c1ccccc1O`, the minimum inhibitory concentration (MIC) in assay [2] and in assay [3] was above 250 µg/mL throughout.

Consider `CC1(C)OCC(COCC2=CC=C(CO)SS2)O1` (stereo not given), for which the MIC in assay [1], in assay [2] and in assay [3] was above 100 µg/mL each time.

With `OCC1=CC=C(CSc2nnnn2-c2ccc(O)cc2)SS1`, the values for the minimal inhibitory concentration (MIC) in assay [1], in assay [2] and in assay [3] were 6.3 µg/mL (≈ 17.9 µM), 12.5 µg/mL (≈ 35.5 µM) and 25 µg/mL (≈ 70.9 µM), respectively.

As for `CC1(C)OCC(COCC2=CC=C(COCC3COC(C)(C)O3)SS2)O1` (stereo not given), the minimum inhibitory concentration (MIC) in assay [1], in assay [2] and in assay [3] was above 100 µg/mL each time.

`O=C(OCC1=CC=C(COC(=O)c2ccncc2)SS1)c1ccncc1`: the MIC in assay [2] and in assay [3] was 2 µg/mL (≈ 5.18 µM) each time.

Regarding `O=C(OCC1=CC=C(CO)SS1)C1CCCC1`, the minimum inhibitory concentration (MIC) came to 3.1 µg/mL (≈ 11.4 µM) in assay [2] and 6.3 µg/mL (≈ 23.1 µM) in assay [3].
